The source made the active and inactive calls. The calls are words filed in the database; no cut-off is given here.
Columns and labels:
[1] = Cytotoxicity against mouse RAW264.7 cells assessed as cell survival at 20 uM after 4 hrs by MTT assay relative to control; type: cell-based; details: read-out: Survival
Summary of the method: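 RAW 264.7 cells plated at 3 × 10^5 cells/mL in phenol red-free 10% FBS–DMEM, incubated 24 h, then treated with compound plus 1 μg/mL LPS for 20 h. After the Griess step, MTT was added (final 500 μg/mL) for 4 h at 37 °C. Formazan dissolved in DMSO, A570 read; survival taken relative to control; triplicate.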

Mus musculus [2] = test: Antiinflammatory activity in ICR mouse ear edema model assessed as inhibition of TPA-induced ear edema at 10 mg/kg, po administered 30 mins prior to TPA challenge measured after 4 hrs relative to vehicle-treated control; type: functional
Summary of the method: (§1)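 ICR mice (male, 18−20 g, 5 weeks old) dosed orally 30 min before TPA (1.0 μg in 20 μL acetone) was applied to inner and outer surfaces of the right ear. Killed by cervical dislocation after 4 h. Edema taken as the weight of a 5 mm punch biopsy of the right ear over the left. Ear homogenates were Western blotted for iNOS, COX-2 and IL-1β.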

[3] = biological target: Transcription factor p65 (Mus musculus) (UniProt Q04207); test: Inhibition of LPS-induced NFkappaB P65 protein nuclear translocation in mouse RAW264.7 cells at 10 uM after 30 mins by Western blotting analysis relative to control; type: cell-based
Sequence of Transcription factor p65 (Mus musculus) (Q04207 whole entry): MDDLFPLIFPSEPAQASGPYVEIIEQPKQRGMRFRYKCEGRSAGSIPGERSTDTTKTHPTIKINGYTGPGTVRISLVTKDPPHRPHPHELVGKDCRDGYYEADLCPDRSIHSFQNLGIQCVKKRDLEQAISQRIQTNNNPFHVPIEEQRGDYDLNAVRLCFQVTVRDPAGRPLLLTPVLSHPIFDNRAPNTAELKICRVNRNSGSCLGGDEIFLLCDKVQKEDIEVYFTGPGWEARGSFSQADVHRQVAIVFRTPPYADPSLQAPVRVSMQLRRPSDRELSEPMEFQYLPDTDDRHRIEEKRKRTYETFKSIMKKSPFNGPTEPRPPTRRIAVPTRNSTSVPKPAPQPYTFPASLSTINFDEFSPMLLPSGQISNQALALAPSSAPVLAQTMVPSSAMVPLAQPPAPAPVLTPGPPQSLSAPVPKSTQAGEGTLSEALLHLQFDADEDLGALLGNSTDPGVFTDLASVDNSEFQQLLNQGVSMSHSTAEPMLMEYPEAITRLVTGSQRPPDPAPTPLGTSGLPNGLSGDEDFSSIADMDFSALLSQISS
Summary of the method: (§2)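 Macrophages were exposed to compound for 30 min before LPS stimulation, with proteins extracted 30 min later. Nuclear extracts were prepared in Tris/KCl/NP-40 lysis buffer, then 420 mM NaCl buffer, and the cytosolic fraction was kept for IκB-α. Western blot on PVDF with ECL detection. Tests in triplicate; representative of three separate experiments.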

RAW264.7 [4] = test: Antiinflammatory activity in mouse RAW264.7 cells assessed as inhibition LPS-induced TNF-alpha mRNA expression at 20 uM after 4 hrs by RT-PCR analysis relative to control; type: functional
Summary of the method: (§3)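 RAW 264.7 cells stimulated with LPS (1 μg/mL) with or without compound for 4 h. Total RNA was isolated and cytokine mRNA was analysed by RT-PCR: 94 °C 4 min, then 25−30 cycles of 94/55/72 °C for 30 s each, then 72 °C 5 min. Products were run on 2% agarose and stained with SYBR-Safe. Triplicate, representative of three experiments.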

RAW264.7 [5] = test: Antiinflammatory activity in mouse RAW264.7 cells assessed as inhibition LPS-induced TNF-alpha mRNA expression at 10 uM after 4 hrs by RT-PCR analysis relative to control; type: functional; summary of the method: as §3
Rattus norvegicus [6] = test: Antiinflammatory activity in rat paw edema model assessed as inhibition of carrageenan-induced paw edema at 10 mg/kg, po administered 30 mins prior to carrageenan challenge measured after 4 hrs relative to vehicle-treated control; type: functional
Summary of the method: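 Male SD rats (150−170 g) given compound orally in 0.5% CMC-Na 30 min before subplantar injection of 0.1 mL 1% carrageenan; the contralateral paw received saline. Paw volume was measured by plethysmometer from 0 to 6 h, with inhibition taken at 4 h versus vehicle. Mean ± SD, n = 6.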

Rattus norvegicus [7] = test: Antiinflammatory activity in rat paw edema model assessed as inhibition of carrageenan-induced iNOS protein expression in paw tissue at 20 mg/kg, po administered 30 mins prior to carrageenan challenge measured after 6 hrs by Western blotting analysis relative to vehicle-treated control; type: functional, organism-based; set-up: dose 20 mg/kg
Summary of the method: (§4)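 SD rats received compound orally in 0.5% CMC-Na 30 min before subplantar injection of 0.1 mL 1% carrageenan in saline. Paws were removed at 6 h, homogenized, and iNOS, COX-2 and IL-1β were assessed by Western blot. Triplicate, representative of three experiments.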

Mus musculus [8] = test: Antiinflammatory activity in ICR mouse ear edema model assessed as inhibition of TPA-induced iNOS protein expression in ear tissue at 10 to 20 mg/kg, po administered 30 mins prior to TPA challenge measured after 4 hrs by Western blotting analysis relative to vehicle-treated control; type: functional, organism-based; summary of the method: as §1
RAW264.7 [9] = test: Antiinflammatory activity in mouse RAW264.7 cells assessed as inhibition LPS-induced IL-1beta mRNA expression at 20 uM after 4 hrs by RT-PCR analysis relative to control; type: functional; summary of the method: as §3
[10] = biological target: Transcription factor p65 (Mus musculus) (UniProt Q04207); test: Inhibition of LPS-induced NFkappaB P65 protein nuclear translocation in mouse RAW264.7 cells at 40 uM after 30 mins by Western blotting analysis relative to control; type: cell-based; summary of the method: as §2
RAW264.7 [11] = test: Antiinflammatory activity in mouse RAW264.7 cells assessed as inhibition of LPS-induced nitric oxide production at 40 uM administered 30 mins prior to LPS challenge measured after 20 hrs by Griess assay relative to control; type: functional
Summary of the method: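 RAW 264.7 cells at 3 × 10^5 cells/mL in phenol red-free 10% FBS DMEM, pretreated for 30 min, then given 1 μg/mL LPS for 20 h. Nitrite in the medium was read by Griess reaction at 540 nm against a sodium nitrite standard curve. % inhibition was calculated versus vehicle control, and IC50 by nonlinear regression. Mean ± SD of triplicates.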

RAW264.7 [12] = test: Inhibition of LPS-induced NFkappaB transcriptional activity in mouse RAW264.7 cells assessed as […] at 10 uM after 30 mins by Western blotting analysis relative to control; type: cell-based; summary of the method: as §2
Rattus norvegicus [13] = test: Antiinflammatory activity in rat paw edema model assessed as inhibition of carrageenan-induced COX2 protein expression in paw tissue at 20 mg/kg, po administered 30 mins prior to carrageenan challenge measured after 6 hrs by Western blotting analysis relative to vehicle-treated control; type: functional, organism-based; set-up: dose 20 mg/kg; summary of the method: as §4
RAW264.7 [14] = test: Antiinflammatory activity in mouse RAW264.7 cells assessed as inhibition LPS-induced IL-1beta protein expression at 10 uM after 4 hrs by Western blotting analysis; type: functional
Summary of the method: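 RAW 264.7 cells stimulated with LPS (1 μg/mL) with or without compound for 4 h. Lysates were resolved by 6−15% SDS-PAGE and blotted to PVDF. Blocked in 5% milk/PBST, primary antibody overnight at 4 °C, secondary antibody 2 h, detected by ECL. Triplicate, representative of three experiments.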

C=C1C(=O)O[C@@H]2[C@@H]3[C@@]4(C=C[C@@]3(C)[C@]3(C4)C(=O)O[C@@H]4[C@H]5C(C)=CC[C@H]5[C@](C)(O)C[C@H](OC(C)=O)[C@H]43)[C@](C)(O)CC[C@@H]12
viability at 4 h, 20 µM [1]: > 80%
inhibition in vivo at 10 mg/kg (Mus musculus [2]): 43%
inhibition [3]: Active
fold change (FC) (RAW264.7 [4]): 0.66
fold change (FC) (RAW264.7 [5]): 0.66
inhibition (RAW264.7 [5]): Active
inhibition in vivo at 10 mg/kg (Rattus norvegicus [6]): 22%
inhibition (Rattus norvegicus [7]): Active
inhibition (Mus musculus [8]): Active
fold change (FC) (RAW264.7 [9]): 0.79
fold change (FC) [10]: 0.49
inhibition (INH) (RAW264.7 [11]): 98%
fold change (FC) (RAW264.7 [12]): 1.91
inhibition (Rattus norvegicus [13]): Active
fold change (FC) (RAW264.7 [14]): 0.73

Reference: ChEMBL document CHEMBL3259611, “Suppression of inflammatory responses by handelin, a guaianolide dimer from Chrysanthemum boreale, via downregulation of NF-κB signaling and pro-inflammatory cytokine production” (J Nat Prod, 2014)
